# Reference: PubChem BioAssay
# Active and inactive are the calls of the source.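 The calls were made as follows, unless noted: active = viability loss from added drug above about 55%, and viability with drug at most 40%, in both replicates (limit read from the data, passing the limit was not always enough); inconclusive = both conditions met in only one replicate; inactive = neither replicate meets both conditions.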
# Experiments:
# [1] = reducers of endogenous Her2 protein level, primary screen, SKBR3 breast tumor cells, AlphaScreen, ATP viability (AID 461;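 active = Her2 level under about 52% in both replicate screens, with viability over 70% of control, limit read from the data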;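 as to Her2 level: lower value means less Her2 protein in the cells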;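 as to viability: percent of carrier control wells set as 100% viability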); details: 18-24 h, measured here: SKBR3 viability, ATP luminescence, at 10 µM
# [2] = molecular target: Receptor tyrosine-protein kinase erbB-2 (Homo sapiens) (UniProt P04626); assay: as above; details: 18-24 h, at 10 µM, stronger effect = lower value
# [3] = SK-BR-3 cell growth inhibitors, pilot screen, 24 h, human (AID 572;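 active = viability at or below 10% of carrier control in both of two separate runs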;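 also: compound exposure lasted between 18 and 24 h rather than exactly 24 h; 100% = carrier-treated control wells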); details: SK-BR-3 viability, CellTiter-Glo luminescence, at 10 µM, stronger effect = lower value
# [4] = HUVEC growth inhibition – cell-based, human, primary screen (AID 575;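 active = viability at or below 30% in both replicate assays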;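 also: 100% = median of untreated cell wells with 0.1% DMSO on each plate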); details: HUVEC proliferation, CellTiter-Glo luminescence, 72 h; at 10 µM; stronger effect = lower value
# How it was run: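 Timing: 72 h treatment at 37 °C; material: HUVEC primary cells; technique: CellTiter-Glo luminescence measuring cellular ATP; controls: vehicle and MePR control wells; measure: percent of median DMSO-control luminescence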
# [5] = growth inhibitors of H69AR lung tumor, primary screen, human, duplicate replicates (AID 580;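 active = viability at or under a set limit in both replicates, limit being median viability minus 3 SD, cut at about 48% in these data, passing the limit was not always enough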;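 also: 100% = mean luminescence of untreated wells and 0% = no signal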); details: H69AR lung tumor cells viability, ATP luminescence, 72 h; at 10 µM; stronger effect = lower value
# [6] = reversal of MRP1-mediated doxorubicin resistance, pilot screen, H69AR cells, doxorubicin co-treatment (AID 601); details: CellTiter-Glo, 72 h, at 10 µM; for differential viability (reversal): stronger effect = higher value
# [7] = 384-well plate pilot, post-Golgi transport modulator project, inhibition of yeast transport mutant growth (AID 636; in the data active = inhibition above about 31%); details: absorbance 615 nm, about 18 h, stronger effect = higher value
# [8] = growth suppression of yeast trafficking mutant, preliminary HTS, modulators of trafficking downstream of Golgi apparatus project, 1536-format plate, OD 615 nm (AID 637; in the data active = inhibition above about 30%); details: yeast transport mutant growth, absorbance 615 nm, 18 h; stronger effect = higher value
# [9] = H69AR cells + 2 uM doxorubicin, measured here: viability with 2 uM doxorubicin, stronger effect = lower value
# [10] = H69AR cells, compound alone cytotoxicity
# Receptor tyrosine-protein kinase erbB-2 (Homo sapiens), sequence (P04626 whole entry, looked up): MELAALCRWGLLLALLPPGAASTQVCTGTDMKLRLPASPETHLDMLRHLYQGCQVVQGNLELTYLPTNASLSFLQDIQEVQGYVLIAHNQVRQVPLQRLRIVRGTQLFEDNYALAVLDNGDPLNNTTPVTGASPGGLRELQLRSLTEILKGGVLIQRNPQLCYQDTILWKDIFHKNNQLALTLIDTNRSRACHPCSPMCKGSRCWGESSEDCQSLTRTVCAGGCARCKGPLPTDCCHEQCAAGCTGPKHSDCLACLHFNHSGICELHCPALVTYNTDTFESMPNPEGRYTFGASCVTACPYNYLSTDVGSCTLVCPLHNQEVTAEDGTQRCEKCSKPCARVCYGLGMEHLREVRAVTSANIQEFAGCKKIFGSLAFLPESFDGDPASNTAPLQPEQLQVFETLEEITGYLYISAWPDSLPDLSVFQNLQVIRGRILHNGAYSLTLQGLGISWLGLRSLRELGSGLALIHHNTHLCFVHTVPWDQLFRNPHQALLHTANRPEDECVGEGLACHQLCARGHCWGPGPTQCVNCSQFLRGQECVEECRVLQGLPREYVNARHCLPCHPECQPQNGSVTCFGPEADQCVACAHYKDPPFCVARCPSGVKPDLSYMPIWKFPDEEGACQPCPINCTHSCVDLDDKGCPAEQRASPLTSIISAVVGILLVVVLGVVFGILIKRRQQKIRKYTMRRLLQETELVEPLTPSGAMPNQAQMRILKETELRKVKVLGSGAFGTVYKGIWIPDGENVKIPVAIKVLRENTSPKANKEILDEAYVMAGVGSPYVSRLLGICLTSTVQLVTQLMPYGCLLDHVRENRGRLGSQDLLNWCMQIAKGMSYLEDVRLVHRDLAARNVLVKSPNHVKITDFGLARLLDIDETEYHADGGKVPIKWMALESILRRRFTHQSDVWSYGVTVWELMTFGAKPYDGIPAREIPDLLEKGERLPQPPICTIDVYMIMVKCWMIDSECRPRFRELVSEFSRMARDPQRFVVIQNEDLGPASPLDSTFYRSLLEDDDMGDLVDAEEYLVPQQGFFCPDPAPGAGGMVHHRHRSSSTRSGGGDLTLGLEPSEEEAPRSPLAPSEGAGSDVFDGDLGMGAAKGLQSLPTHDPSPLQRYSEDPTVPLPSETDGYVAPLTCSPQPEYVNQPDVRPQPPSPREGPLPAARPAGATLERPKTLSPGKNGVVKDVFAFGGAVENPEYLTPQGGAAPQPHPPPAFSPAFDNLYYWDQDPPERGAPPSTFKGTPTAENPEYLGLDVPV
Compound,viability [1],Her2 level [2],viability [3],viability [4],viability [5],differential viability (reversal) ([6]; H69AR cells + 2 uM doxorubicin),"viability [6, 9]","viability [6, 10]",inhibition [7],inhibition [8]
OCc1cn(-c2ccccc2)nc1-c1ccc2c(c1)OCCO2,93%,102% (inactive),93% (inactive),70.5% (inactive),83.9% (inactive),-4.38% (inactive),88.3%,83.9%,-7.95% (inactive),-4.44% (inactive)
C=CCn1cc(C(=O)NCCOC)c(=O)c2cc(S(=O)(=O)N(CC)CC)ccc21,98.5%,93.5% (inactive),98.5% (inactive),86.6% (inactive),83.1% (inactive),-9.34% (inactive),92.4%,83.1%,-5.13% (inactive),-2.73% (inactive)
CCCOc1ccc(N2C(=O)C3ON(c4ccccc4)C(c4ccc(O)c(OC)c4)C3C2=O)cc1 (stereo not given),106%,100% (inactive),106% (inactive),71.6% (inactive),93.8% (inactive),10.6% (inactive),83.3%,93.8%,-3.03% (inactive),3.55% (inactive)
CC(C)[C@H](NC(=O)[C@@H]1CSCN1C(=O)OC(C)(C)C)C(=O)NCC1CCC(C(=O)O)CC1 (stereo not given in full),105%,104% (inactive),105% (inactive),113% (inactive),102% (inactive),2.67% (inactive),99.3%,102%,-3.33% (inactive),-3.23% (inactive)
Cc1ccc(-n2cnnn2)c2cccnc12,95.5%,92% (inactive),95.5% (inactive),72.1% (inactive),101% (inactive),7.82% (inactive),93.5%,101%,-5.53% (inactive),4.83% (inactive)
CC(=O)N(C)C1(c2nnnn2CCOC(=O)Nc2cccc3ccccc23)CCCC1,119%,85.5% (inactive),119% (inactive),83.9% (inactive),87.3% (inactive),3.21% (inactive),84.1%,87.3%,-4.13% (inactive),5.08% (inactive)
O=C(CNC1CCCCCC1)Nc1ccc(S(=O)(=O)NC2CC2)cc1,100%,87% (inactive),100% (inactive),64.8% (inactive),93.7% (inactive),5.79% (inactive),87.9%,93.7%,-4.53% (inactive),-0.48% (inactive)
Cn1cccc1Cc1nnc(SCC(=O)Nc2ccc(F)cc2F)n1-c1ccc(F)cc1,84%,90.5% (inactive),84% (inactive),81.6% (inactive),94.8% (inactive),1.3% (inactive),93.5%,94.8%,-1.03% (inactive),-3.5% (inactive)
CC1C=CC(C)C(C(=O)O)C1C(=O)O (stereo not given),103%,93% (inactive),103% (inactive),97.6% (inactive),93% (inactive),-5.29% (inactive),98.3%,93%,-0.65% (inactive),-5.67% (inactive)
Cc1ccsc1C(C(=O)NC1CCCCC1)N(C(=O)Cc1cccs1)C1CC1 (stereo not given),97.5%,125% (inactive),97.5% (inactive),89.2% (inactive),86.4% (inactive),9.3% (inactive),77.1%,86.4%,-4.87% (inactive),-4% (inactive)
CC(=O)NC1(c2nnnn2CCOC(=O)Nc2ccc(Cl)cc2)CCCCC1,112%,89% (inactive),112% (inactive),98.5% (inactive),98.5% (inactive),13% (inactive),85.4%,98.5%,-3.29% (inactive),8.69% (inactive)
CCCCn1c(CN2CCN(c3cccc(Cl)c3)CC2)nc2c1c(=O)n(C)c(=O)n2C,111%,75% (inactive),111% (inactive),66.9% (inactive),74.7% (inactive),50.2% (inactive),24.5%,74.7%,-4.74% (inactive),6.07% (inactive)
O=C(Nc1ccc2c(c1)OCO2)C(c1ccc(Cl)cc1)N1CCN(C(=O)c2ccco2)CC1 (stereo not given),71%,80.5% (inactive),71% (inactive),103% (inactive),91.4% (inactive),6.85% (inactive),84.5%,91.4%,-5.27% (inactive),2.3% (inactive)
O=C(Nc1ccccc1)N1C(=O)C2(OCCO2)c2ccccc21,114%,118% (inactive),114% (inactive),100% (inactive),87% (inactive),-11.8% (inactive),98.8%,87%,-0.79% (inactive),1.64% (inactive)
Cc1ccc(-c2cc(C(=O)O)n[nH]2)o1,95.5%,128% (inactive),95.5% (inactive),98.7% (inactive),99.3% (inactive),-1.46% (inactive),101%,99.3%,-3.01% (inactive),-0.16% (inactive)
CCOc1ccc(NC(=O)c2ccc3c(c2)N(Cc2ccc(F)cc2)C(=O)CS3=O)cc1 (stereo not given),90%,81.5% (inactive),90% (inactive),70.4% (inactive),90% (inactive),11.4% (inactive),78.6%,90%,-1.07% (inactive),-0.17% (inactive)
CCCCCn1c(CN2CCN(C)CC2)nc2c1c(=O)n(C)c(=O)n2C,103%,103% (inactive),103% (inactive),98.4% (inactive),85.9% (inactive),-6.67% (inactive),92.5%,85.9%,-3.87% (inactive),-2.67% (inactive)
O=c1c2c3c(sc2n2cnnc2n1CCc1ccccc1)CCCC3,96.5%,78.5% (inactive),96.5% (inactive),57.7% (inactive),77.1% (inactive),8.96% (inactive),68.1%,77.1%,-3.47% (inactive),6.45% (inactive)
O=C(COc1ccccc1)Nc1nc2ccccc2[nH]1,91.5%,93% (inactive),91.5% (inactive),92.5% (inactive),91.5% (inactive),5.92% (inactive),85.6%,91.5%,-1.04% (inactive),-3.93% (inactive)
O=C(CSc1nnc(-c2ccccc2)c(-c2ccccc2)n1)N1CCOCC1,97%,93% (inactive),97% (inactive),101% (inactive),85.3% (inactive),12.8% (inactive),72.5%,85.3%,0% (inactive),-5.48% (inactive)
Cc1ccc2cc(CN(Cc3ccc4c(c3)OCO4)Cc3nnnn3Cc3ccco3)c(=O)[nH]c2c1C,98.5%,97% (inactive),98.5% (inactive),85.1% (inactive),79.6% (inactive),13.3% (inactive),66.4%,79.6%,-1.33% (inactive),-3.17% (inactive)
Cc1cc(C)n(-c2nc3nonc3nc2-n2nc(C)cc2C)n1,91.5%,83% (inactive),91.5% (inactive),83.3% (inactive),105% (inactive),14.7% (inactive),90.3%,105%,-2.5% (inactive),-3.17% (inactive)
Cc1cccc(N2CCN(C(=O)Cn3ccc4ccccc4c3=O)CC2)c1C,90.5%,81% (inactive),90.5% (inactive),94.1% (inactive),95% (inactive),-1.24% (inactive),96.2%,95%,-4.34% (inactive),-2.91% (inactive)
CC(C(=O)Nc1ccccc1-c1ccccc1)N1CCOCC1 (stereo not given),108%,97.5% (inactive),108% (inactive),104% (inactive),96.1% (inactive),-1.07% (inactive),97.1%,96.1%,-10.6% (inactive),-4.13% (inactive)
O=C(CCS(=O)(=O)c1cccc2nsnc12)N1CCN(Cc2ccc3c(c2)OCO3)CC1,90.5%,99% (inactive),90.5% (inactive),92.7% (inactive),94.4% (inactive),-9.25% (inactive),104%,94.4%,-6.71% (inactive),-5.87% (inactive)
O=C(COc1ccccc1)N1CCN(C(=O)c2cccc(F)c2)CC1,112%,90% (inactive),112% (inactive),102% (inactive),101% (inactive),13.9% (inactive),86.7%,101%,-8.11% (inactive),6.72% (inactive)
O=C(NCCC1=CCCCC1)C1CC(=O)N(C2CCCCCC2)C1 (stereo not given),98%,110% (inactive),98% (inactive),104% (inactive),99.5% (inactive),11% (inactive),88.5%,99.5%,-1.15% (inactive),-0.67% (inactive)
O=C(CS(=O)(=O)c1cn(Cc2ccc(Cl)cc2)c2ccccc12)N1CCCC1,81.5%,92% (inactive),81.5% (inactive),88.2% (inactive),79.3% (inactive),-3.04% (inactive),82.3%,79.3%,-5.2% (inactive),1% (inactive)
